# Measurements collected from several papers.
SMILES,test,system,setting,endpoint,value
Cc1[nH]c(C)c(S(=O)(=O)Nc2ccc(S(F)(F)(F)(F)F)c(Cl)c2)c1C(=O)N1CCC(F)(F)C1,metabolic stability,"mouse, liver microsomes",,microsomal CLint,25.4 µL/min/mg
Cl.Cn1c(=O)n(CCCCN2CCC3(CC2)OCc2ccccc23)c2ccccc21,,"male Sprague-Dawley rat, plasma","intravenous, 5 mg/kg",Vd,8.4 L/kg
CC(C)CC(=O)OC[C@H]1O[C@@](C#N)(c2ccc3c(N)ncnn23)[C@H](O)[C@@H]1O,metabolic stability,"mouse, hepatocytes",5 µM,hepatocyte CLint,> 318 µL/min/10⁶ cells
Cc1[nH]c(C)c(S(=O)(=O)Nc2ccc(S(=O)(=O)F)c(Cl)c2)c1C(=O)N1CCC(F)(F)C1,metabolic stability,"mouse, liver microsomes",,microsomal CLint,21.8 µL/min/mg
C/C=C1/CN2CC[C@@]34c5cc(O)ccc5N(C)[C@]35OC[C@@]4(C(=O)OC)[C@H]1C[C@H]25,,"male Sprague-Dawley rat, plasma","intravenous, 1 mg/kg",Vd,10.2 L/kg
O=C1NC2(CCC2)C(=O)N1c1ccc(F)c(C(F)(F)F)c1,metabolic stability,"mouse, liver microsomes",,microsomal CLint,42 µL/min/mg
CC[C@H](C)CCCCC(=O)N[C@@H](CCN)C(=O)N[C@H](C(=O)N[C@@H](CCN)C(=O)N[C@H]1CCNC(=O)[C@H]([C@@H](C)O)NC(=O)[C@H](CCN)NC(=O)[C@H](CCN)NC(=O)[C@H](CC(C)C)NC(=O)[C@@H](CC(C)C)NC(=O)[C@H](CCN)NC1=O)[C@@H](C)O,,"male Sprague-Dawley rat, plasma","intravenous, 5 mg/kg",Vd,0.736 L/kg
CC1(CC(F)(F)F)NC(=O)N(c2ccc(F)c(C(F)(F)F)c2)C1=O (stereo not drawn),metabolic stability,"mouse, liver microsomes",,microsomal CLint,< 7 µL/min/mg
NCCOCC(=O)N1CCCC(C(=O)NCc2nc(-c3ccc(-c4ccc(F)cc4)cc3)cs2)C1 (stereo not drawn),,"rat, plasma","intravenous, 1 mg/kg",Vd,26 L/kg
